Two compounds from ChEMBL document CHEMBL4130499, “Serendipitous discovery of potent human head and neck squamous cell carcinoma anti-cancer molecules: A fortunate failure of a rational molecular design” (Eur J Med Chem, 2017) can be followed below.

Active and inactive are the calls of the source. No cut-off for these calls is given here. Bounds are passed on as bounds.

Series [1] addresses T1, Histone deacetylase (Homo sapiens) (UniProt Q13547+O15379+Q9UBN7+Q92769+Q9UQL6+Q8WUI4+Q9BY41+Q96DB2+P56524+Q9UKV0+Q969S8). As to the kind of experiment: Inhibition of HDAC in human HN13 cells assessed as reduction in histone H3 acetylation incubated for 24 hrs by immunofluorescence assay. The class given is cell-based. The essentials:
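HN13 on glass coverslips, overnight at 37 °C, then treated 24 h at 1 and 10 nM, TSA as positive control. Fixed in 4% paraformaldehyde, permeabilized with 0.5% Triton X-100, blocked in 3% BSA/PBS. Anti-AcH3 (lys9) primary 2 h, TRITC anti-rabbit 1 h, nuclear counterstain.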

The target of series [2] is T1, Histone deacetylase (Homo sapiens). As to the kind of experiment: Inhibition of HDAC in human HeLa nuclear extracts at 500 uM incubated for 60 mins using fluorometric substrate by fluorometric assay. The format is protein assay. The essentials:
(§1)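 HeLa nuclear extract incubated with compound, assay buffer and acetyl-lysine fluorogenic HDAC substrate for 60 min at 37 °C. Lysine developer then added for a further 30 min at 37 °C. Fluorescence read at ex 370/em 450 nm. Water served as positive control and 20 µM TSA as inhibitor control.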

Series [3] relates to WSU-HN13. The experiment in a line: Cytotoxicity in human HN13 cells assessed as reduction in cell viability incubated for 24 hrs by MTT assay. The class given is functional, cell-based. The settings on record: WSU-HN13, 24 h. The essentials:
(§2)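 HNSCC lines (HN6, HN12, HN13) grown in DMEM with 10% fetal calf serum at 37 °C, 5% CO2, to 70–80% confluence. Seeded, after 24 h exposed to rising compound concentrations for a further 24 h. MTT (5 mg/mL in PBS) added, formazan dissolved in DMSO, absorbance read at 590 nm. IC50 in nM, mean of three independent triplicate experiments ± standard error.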
A general note: Formazan colour is commonly taken as a measure of viable cells.

Series [4] is described as follows: Cytotoxicity in human HN12 cells assessed as reduction in cell viability incubated for 24 hrs by MTT assay. The settings on record: HN12, 24 h. The class given is functional, cell-based. The essentials:
as §2

Series [5] in a line: Selectivity index, ratio of IC50 for cytotoxicity in human […] cells. The class given is toxicity, cell-based. Particulars: HN13 cells and 184B5 cells, read-out: Ratio IC50.
The target in series [6] is T1, Histone deacetylase (Homo sapiens). The experiment in a line: Inhibition of HDAC in human HN13 cells assessed as increase in histone H3 acetylation at 1 nM incubated for 24 hrs by Western blot. In general terms: In western blotting, separated proteins are transferred to a membrane and probed.
The test system of another series is 184B5. The experiment in a line: Cytotoxicity in human 184B5 cells assessed as reduction in cell viability incubated for 24 hrs by MTT assay. The class given is cell-based. The settings on record: 184B5, 24 h. The essentials: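 184B5 immortalized non-cancer breast epithelial cells; cytotoxicity over 24 h drug exposure, evaluated alongside the HNSCC lines; IC50 in nM taken as mean of three independent triplicate experiments ± standard error.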

The test system of series [7] is WSU-HN13. The experiment in a line: Induction of PTEN protein expression in human HN13 cells incubated for 24 hrs by Western blot. The class given is functional, cell-based. The method in brief:
(§3)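 HN13 cells treated 24 h with 1.0 or 10.0 nM compound versus vehicle controls. Lysed in Tris pH 7.5/SDS/β-mercaptoethanol with protease inhibitors at 4 °C, protein quantified by BCA. 30 μg loaded for SDS-PAGE, transferred to PVDF, blocked 1 h in 5% milk, probed for PTEN (and pS6) with GAPDH loading control. HRP chemiluminescent detection.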

Series [8] concerns WSU-HN13. As to the kind of experiment: Induction of PTEN protein expression in human HN13 cells assessed as reduction in PI3K/Akt/mTOR signalling by measuring reduction in pS6 protein expression incubated for 24 hrs by Western blot. The class given is functional, cell-based. The essentials:
as §3

Series [9] deals with T1, Histone deacetylase (Homo sapiens). As to the kind of experiment: Ratio of inhibition of HDAC in human HN13 cells assessed as increase in histone H3 acetylation to IC50 for inhibition of HDAC in human HeLa nuclear extracts.
A short description of series [10]: Cytotoxicity in human HN6 cells assessed as reduction in cell viability incubated for 24 hrs by MTT assay. The class given is functional, cell-based. The settings on record: HN-6, 24 h. The essentials:
as §2

For another series, the target named is Histone deacetylase. The experiment in a line: Inhibition of HDAC in human HeLa nuclear extracts incubated for 60 mins using fluorometric substrate by fluorometric assay. The format is protein assay. The method in brief:
as §1

Usually inhibition stands for the percentage by which the read-out fell short of the control. As a reminder, the IC50 is the concentration at which inhibition is half-maximal. Consider `NC(=O)c1ccc(NS(=O)(=O)c2ccc(-c3ccccc3)cc2)cc1O`, for which the values for the inhibition entry in [1] and in [2] were “Dose-dependent effect” and 20%, respectively. Besides, the IC50 is 9.66 nM in the series with WSU-HN13 [3], 4.99 nM in series [4], 1960 nM in the series with 184B5 and 4.73 nM in series [10]. Further, the selectivity ratio in series [5] was greater than 200. In addition, in series [6], the inhibition entry was “Active”. Also, the Activity result in the series on WSU-HN13 [7] and in the series on WSU-HN13 [8] was “Dose-dependent effect” throughout. For the same compound, the Ratio in [9] is 10.

For `O=CN/N=C/c1ccc(NS(=O)(=O)c2ccc(-c3ccccc3)cc2)cc1O`, the inhibition result in [1] was “Dose-dependent effect”. For the same compound, the IC50 came out at 9.85 nM with WSU-HN13 [3]; 5.03 nM in [4]; 1840 nM with 184B5; 4.94 nM in series [10]; 292 µM against Histone deacetylase. Besides, the selectivity ratio in [5] was greater than 186. The inhibition result in [6] was “Active”. For the same compound, the Activity entry with WSU-HN13 [7] and in the series with WSU-HN13 [8] was “Dose-dependent effect” each time. Besides, the Ratio in [9] stood at 10.
